Laboratory results taken from ChEMBL document CHEMBL4400518, “Synthesis, antimicrobial and cytotoxic activities, and molecular docking studies of N-arylsulfonylindoles containing an aminoguanidine, a semicarbazide, and a thiosemicarbazide moiety” (Eur J Med Chem, 2019).
In brackets after ≈: the same amount, converted by molar mass.

Assays:
Staphylococcus aureus [1] = assay: Antibacterial activity against Staphylococcus aureus CMCC(B) 26003 measured after 24 hrs by ELISA; type: functional; conditions: CMCC(B) 26003, 24 h
Method in brief: (§1)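 Broth microdilution MIC. Mid-log bacteria in MHB or TSB diluted 1000-fold, inoculated at 10^5 CFU/mL. Compounds added from DMSO stocks; final DMSO at most 0.05%. Incubation 24 h at 37 °C. Growth read as absorbance at 630 nm. MIC taken as the lowest concentration giving complete growth inhibition. Three independent experiments.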

Staphylococcus aureus [2] = assay: Antibacterial activity against Staphylococcus aureus CMCC 25923 measured after 24 hrs by ELISA; type: functional; conditions: CMCC 25923, 24 h; method in brief: as §1
Streptococcus pyogenes = assay: Antibacterial activity against Streptococcus pyogenes CMCC 32067 measured after 24 hrs by ELISA; type: functional; conditions: CMCC 32067, 24 h; method in brief: as §1
Streptococcus pneumoniae = assay: Antibacterial activity against Streptococcus pneumoniae CMCC 31968 measured after 24 hrs by ELISA; type: functional; conditions: CMCC 31968, 24 h
Enterococcus faecalis = assay: Antibacterial activity against Enterococcus faecalis CMCC 29212 measured after 24 hrs by ELISA; type: functional; conditions: CMCC 29212, 24 h; method in brief: as §1
Bacillus subtilis = assay: Antibacterial activity against Bacillus subtilis CMCC 63501 measured after 24 hrs by ELISA; type: functional; conditions: CMCC 63501, 24 h; method in brief: as §1
Escherichia coli [3] = assay: Antibacterial activity against Escherichia coli CMCC 25922 measured after 24 hrs by ELISA; type: functional; conditions: CMCC 25922, 24 h; method in brief: as §1
Escherichia coli [4] = assay: Antibacterial activity against Escherichia coli CMCC 44568 measured after 24 hrs by ELISA; type: functional; conditions: CMCC 44568, 24 h; method in brief: as §1
Pseudomonas aeruginosa [5] = assay: Antibacterial activity against Pseudomonas aeruginosa CMCC 27853 measured after 24 hrs by ELISA; type: functional; conditions: CMCC 27853, 24 h; method in brief: as §1
Pseudomonas aeruginosa [6] = assay: Antibacterial activity against Pseudomonas aeruginosa CMCC 10104 measured after 24 hrs by ELISA; type: functional; conditions: CMCC 10104, 24 h; method in brief: as §1
Staphylococcus aureus [7] = assay: Antibacterial activity against methicillin-resistant Staphylococcus aureus ATCC 43300 measured after 24 hrs by ELISA; type: functional; conditions: ATCC 43300, 24 h
Method in brief: (§2)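 Broth serial dilution MIC. Mid-log bacteria in Mueller-Hinton or Tryptone Soya broth, diluted 1000-fold and inoculated at 10^5 CFU/mL. Compounds from DMSO stock, final DMSO ≤0.05%. Incubated 24 h at 37 °C; growth read as absorbance at 630 nm. MIC is the lowest concentration giving complete growth inhibition. Three independent experiments.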

Staphylococcus aureus [8] = assay: Antibacterial activity against methicillin-resistant Staphylococcus aureus ATCC 33591 measured after 24 hrs by ELISA; type: functional; conditions: ATCC 33591, 24 h; method in brief: as §2
Escherichia coli [9] = assay: Antibacterial activity against multidrug-resistant Escherichia coli ATCC BAA-196 measured after 24 hrs by ELISA; type: functional; conditions: ATCC BAA-196, 24 h; method in brief: as §2
Pseudomonas aeruginosa [10] = assay: Antibacterial activity against multidrug-resistant Pseudomonas aeruginosa ATCC BAA-2111 measured after 24 hrs by ELISA; type: functional; conditions: ATCC BAA-2111, 24 h; method in brief: as §2
[11] = Cytotoxicity against human A590 cells measured after 48 hrs by CCK8 assay; type: functional, cell-based
Method in brief: (§3)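 Cells kept in DMEM with 10% FBS and penicillin-streptomycin at 37 °C, 5% CO2. About 1×10^4 cells per well attached for 24 h, then exposed for 48 h to 0.3, 1, 3, 10, 30 and 100 µmol/L of compound, in triplicate wells. CCK-8 added for 3 h, OD read at 450 nm. IC50 is the concentration inhibiting growth by 50%.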

SGC-7901 = assay: Cytotoxicity against human SGC7901 cells measured after 48 hrs by CCK8 assay; type: functional, cell-based; conditions: SGC-7901, 48 h; method in brief: as §3
HEK-293T = assay: Cytotoxicity against HEK293T cells measured after 48 hrs by CCK8 assay; type: cell-based; conditions: Homo sapiens; method in brief: as §3
[12] = Selectivity index, ratio of IC50 for HEK293T cells to MIC for Staphylococcus aureus CMCC(B) 26003; type: toxicity; conditions: human, read-out: Selectivity Index
[13] = Selectivity index, ratio of IC50 for HEK293T cells to MIC for Staphylococcus aureus CMCC 25923; type: toxicity; conditions: human, read-out: Selectivity Index
[14] = Selectivity index, ratio of IC50 for HEK293T cells to MIC for Streptococcus pyogenes CMCC 32067; type: toxicity; conditions: human, read-out: Selectivity Index
[15] = Selectivity index, ratio of IC50 for HEK293T cells to MIC for Streptococcus pneumoniae CMCC 31968; type: toxicity; conditions: human, read-out: Selectivity Index
[16] = Selectivity index, ratio of IC50 for HEK293T cells to MIC for Enterococcus faecalis CMCC 29212; type: toxicity; conditions: human, read-out: Selectivity Index
[17] = Selectivity index, ratio of IC50 for HEK293T cells to MIC for Bacillus subtilis CMCC 63501; type: toxicity; conditions: human, read-out: Selectivity Index
[18] = Selectivity index, ratio of IC50 for HEK293T cells to MIC for Escherichia coli CMCC 25922; type: toxicity; conditions: human, read-out: Selectivity Index
[19] = Selectivity index, ratio of IC50 for HEK293T cells to MIC for Escherichia coli CMCC 44568; type: toxicity; conditions: human, read-out: Selectivity Index
[20] = Selectivity index, ratio of IC50 for HEK293T cells to MIC for Pseudomonas aeruginosa CMCC 27853; type: toxicity; conditions: human, read-out: Selectivity Index
[21] = Selectivity index, ratio of IC50 for HEK293T cells to MIC for Pseudomonas aeruginosa CMCC 10104; type: toxicity; conditions: human, read-out: Selectivity Index
[22] = Selectivity index, ratio of IC50 for HEK293T cells to MIC for methicillin-resistant Staphylococcus aureus ATCC 43300; type: toxicity; conditions: human, read-out: Selectivity Index
[23] = Selectivity index, ratio of IC50 for HEK293T cells to MIC for methicillin-resistant Staphylococcus aureus ATCC 33591; type: toxicity; conditions: human, read-out: Selectivity Index
[24] = Selectivity index, ratio of IC50 for HEK293T cells to MIC for multidrug-resistant Escherichia coli ATCC BAA-196; type: toxicity; conditions: human, read-out: Selectivity Index
[25] = Selectivity index, ratio of IC50 for HEK293T cells to MIC for multidrug-resistant Pseudomonas aeruginosa ATCC BAA-2111; type: toxicity; conditions: human, read-out: Selectivity Index

| SMILES | MIC (Staphylococcus aureus [1]) | MIC (Staphylococcus aureus [2]) | MIC (Streptococcus pyogenes) | MIC (Streptococcus pneumoniae) | MIC (Enterococcus faecalis) | MIC (Bacillus subtilis) | MIC (Escherichia coli [3]) | MIC (Escherichia coli [4]) | MIC (Pseudomonas aeruginosa [5]) | MIC (Pseudomonas aeruginosa [6]) | MIC (Staphylococcus aureus [7]) | MIC (Staphylococcus aureus [8]) | MIC (Escherichia coli [9]) | MIC (Pseudomonas aeruginosa [10]) | IC50 [11] | IC50 (SGC-7901) | IC50 (HEK-293T) | selectivity ratio [12] | selectivity ratio [13] | selectivity ratio [14] | other results |
| --- | --- | --- | --- | --- | --- | --- | --- | --- | --- | --- | --- | --- | --- | --- | --- | --- | --- | --- | --- | --- | --- |
| CC/C(=N/NC(=N)N)c1cn(S(=O)(=O)c2ccc(C)cc2)c2ccc(Br)cc12 | 4.34 µM (≈ 2.01 µg/mL) | 2.17 µM (≈ 1 µg/mL) | 139 µM (≈ 64.2 µg/mL) | 1.08 µM (≈ 0.499 µg/mL) | 4.34 µM (≈ 2.01 µg/mL) | 2.17 µM (≈ 1 µg/mL) | 34.7 µM (≈ 16 µg/mL) | 4.34 µM (≈ 2.01 µg/mL) | > 278 µM | > 278 µM | 2.17 µM (≈ 1 µg/mL) | 2.17 µM (≈ 1 µg/mL) | 8.68 µM (≈ 4.01 µg/mL) | > 69.4 µM | 2.33 µM | 3.92 µM | 57.6 µM | 13.3 | 13.3 | 0.42 | selectivity ratio [15]: 53.4; selectivity ratio [16]: 13.3; selectivity ratio [17]: 26.6; selectivity ratio [18]: 1.66; selectivity ratio [19]: 13.3; selectivity ratio [20]: < 0.21; selectivity ratio [21]: < 0.21; selectivity ratio [22]: 26.6; selectivity ratio [23]: 26.6; selectivity ratio [24]: 6.64; selectivity ratio [25]: < 0.83 |
| C/C(=N/NC(=N)N)c1cn(S(=O)(=O)c2ccccc2)c2ccccc12 | 22.5 µM (≈ 8.01 µg/mL) | 22.5 µM (≈ 8.01 µg/mL) | 22.5 µM (≈ 8.01 µg/mL) | 1.4 µM (≈ 0.498 µg/mL) | 45.1 µM (≈ 16 µg/mL) | 22.5 µM (≈ 8.01 µg/mL) | 45.1 µM (≈ 16 µg/mL) | 11.3 µM (≈ 4.01 µg/mL) | 90.1 µM (≈ 32 µg/mL) | 45.1 µM (≈ 16 µg/mL) | – | – | – | – | – | – | – | – | – | – | – |
| N=C(N)N/N=C\c1cn(S(=O)(=O)c2ccccc2)c2ccc(Br)cc12 | 153 µM (≈ 64.2 µg/mL) | 2.37 µM (≈ 0.996 µg/mL) | 305 µM (≈ 128 µg/mL) | > 305 µM | 19.1 µM (≈ 8.02 µg/mL) | 4.77 µM (≈ 2 µg/mL) | 9.55 µM (≈ 4.01 µg/mL) | 1.19 µM (≈ 0.5 µg/mL) | > 305 µM | 9.55 µM (≈ 4.01 µg/mL) | 2.39 µM (≈ 1 µg/mL) | 2.39 µM (≈ 1 µg/mL) | 2.39 µM (≈ 1 µg/mL) | > 76.4 µM | 14.7 µM | 3.06 µM | 71.6 µM | 0.47 | 30.2 | 0.23 | selectivity ratio [15]: < 0.23; selectivity ratio [16]: 3.75; selectivity ratio [17]: 15; selectivity ratio [18]: 7.5; selectivity ratio [19]: 60.2; selectivity ratio [20]: < 0.23; selectivity ratio [21]: 7.5; selectivity ratio [22]: 30; selectivity ratio [23]: 30; selectivity ratio [24]: 30; selectivity ratio [25]: < 0.94 |
| Cc1ccc(S(=O)(=O)n2cc(/C=N\NC(=N)N)c3ccccc32)cc1 | 11.3 µM (≈ 4.01 µg/mL) | 11.3 µM (≈ 4.01 µg/mL) | > 361 µM | 2.82 µM (≈ 1 µg/mL) | 45.1 µM (≈ 16 µg/mL) | 5.64 µM (≈ 2 µg/mL) | 11.3 µM (≈ 4.01 µg/mL) | 11.3 µM (≈ 4.01 µg/mL) | 45.1 µM (≈ 16 µg/mL) | 11.3 µM (≈ 4.01 µg/mL) | 2.82 µM (≈ 1 µg/mL) | 5.63 µM (≈ 2 µg/mL) | 11.3 µM (≈ 4.01 µg/mL) | 11.3 µM (≈ 4.01 µg/mL) | 12.2 µM | 2.12 µM | 86.7 µM | 7.68 | 7.68 | < 0.24 | selectivity ratio [15]: 30.7; selectivity ratio [16]: 1.92; selectivity ratio [17]: 15.4; selectivity ratio [18]: 7.68; selectivity ratio [19]: 7.68; selectivity ratio [20]: 1.92; selectivity ratio [21]: 7.68; selectivity ratio [22]: 30.7; selectivity ratio [23]: 15.4; selectivity ratio [24]: 7.67; selectivity ratio [25]: 7.67 |
| C/C(=N/NC(=N)N)c1cn(S(=O)(=O)c2ccc(C)cc2)c2ccccc12 | 10.8 µM (≈ 4 µg/mL) | 5.42 µM (≈ 2 µg/mL) | 21.7 µM (≈ 8.01 µg/mL) | 2.71 µM (≈ 1 µg/mL) | 43.4 µM (≈ 16 µg/mL) | 10.8 µM (≈ 4 µg/mL) | 21.7 µM (≈ 8.01 µg/mL) | 10.8 µM (≈ 4 µg/mL) | 347 µM (≈ 128 µg/mL) | 10.8 µM (≈ 4 µg/mL) | 5.42 µM (≈ 2 µg/mL) | 5.42 µM (≈ 2 µg/mL) | 10.8 µM (≈ 4 µg/mL) | > 86.7 µM | 2.68 µM | 2.38 µM | 53 µM | 4.89 | 9.78 | 2.44 | selectivity ratio [15]: 19.6; selectivity ratio [16]: 1.22; selectivity ratio [17]: 4.89; selectivity ratio [18]: 2.44; selectivity ratio [19]: 4.89; selectivity ratio [20]: 0.15; selectivity ratio [21]: 4.89; selectivity ratio [22]: 9.78; selectivity ratio [23]: 9.78; selectivity ratio [24]: 4.89; selectivity ratio [25]: < 0.61 |
